Where only a bound is given, the exact number is not on record here.

The target in one assay is T1, Cathepsin K (Homo sapiens, UniProt P43235).
T1 sequence (P43235 whole entry): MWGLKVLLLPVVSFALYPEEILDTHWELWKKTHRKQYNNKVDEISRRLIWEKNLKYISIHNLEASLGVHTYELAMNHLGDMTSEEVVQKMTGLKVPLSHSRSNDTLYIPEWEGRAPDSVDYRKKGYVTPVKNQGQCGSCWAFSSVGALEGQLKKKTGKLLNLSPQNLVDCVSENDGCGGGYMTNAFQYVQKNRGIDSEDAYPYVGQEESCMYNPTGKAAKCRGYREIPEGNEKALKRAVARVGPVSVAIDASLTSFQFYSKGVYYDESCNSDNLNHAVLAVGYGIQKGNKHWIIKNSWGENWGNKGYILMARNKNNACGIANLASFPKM
As to the kind of experiment: Inhibition of recombinant human cathepsin K in fluorescence assay. In a few lines:
(§1)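 Each recombinant human enzyme (cathepsin K, L or S) was assayed separately. IC50 values are the mean of two independent experiments, each performed in duplicate.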

In another assay the target is Cathepsin S (Homo sapiens, UniProt P25774). Kind of assay: Inhibition of recombinant human cathepsin S in a fluorescence assay. In a few lines:
as §1

For another assay, the target named is Procathepsin L (Homo sapiens, UniProt P07711). Kind of assay: Inhibition of recombinant human cathepsin L in a fluorescence assay. In a few lines:
as §1

Assay [1] concerns the target Cathepsin K (Oryctolagus cuniculus). As to the kind of experiment: Eq. constant (Ki) for inhibition of Cathepsin K was determined by progress curves, following hydrolysis of Z-Phe-Arg- Amc in the absence and presence of compound.

Sequence of Procathepsin L (P07711 whole entry): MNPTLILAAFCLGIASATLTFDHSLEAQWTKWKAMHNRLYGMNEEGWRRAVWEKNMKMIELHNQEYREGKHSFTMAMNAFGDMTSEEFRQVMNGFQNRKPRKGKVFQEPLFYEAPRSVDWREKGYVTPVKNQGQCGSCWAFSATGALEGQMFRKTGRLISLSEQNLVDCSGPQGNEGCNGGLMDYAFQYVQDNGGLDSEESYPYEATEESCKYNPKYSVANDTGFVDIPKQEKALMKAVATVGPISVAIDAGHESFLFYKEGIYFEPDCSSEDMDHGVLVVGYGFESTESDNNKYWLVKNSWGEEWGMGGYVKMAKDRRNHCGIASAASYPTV
Sequence of Cathepsin S (P25774 whole entry): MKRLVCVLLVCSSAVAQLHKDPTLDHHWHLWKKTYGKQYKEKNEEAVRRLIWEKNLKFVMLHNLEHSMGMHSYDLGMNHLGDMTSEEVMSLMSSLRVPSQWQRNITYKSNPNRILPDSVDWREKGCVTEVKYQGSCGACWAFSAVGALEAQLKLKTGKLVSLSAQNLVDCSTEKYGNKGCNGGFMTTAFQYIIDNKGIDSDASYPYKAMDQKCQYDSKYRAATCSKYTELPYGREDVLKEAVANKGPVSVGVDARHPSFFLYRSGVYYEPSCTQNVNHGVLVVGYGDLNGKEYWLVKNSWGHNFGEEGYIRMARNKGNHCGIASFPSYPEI

Turning to `COc1ccc(NCCNC(=O)[C@H](CC(C)C)NC(=O)c2ccc(C(C)C)cc2)cc1`, the values for the IC50 at Cathepsin K, at Cathepsin S and on Procathepsin L were less than 3 nM, 5700 nM and 50 nM, respectively.
The matching figures for `COc1ccc(NCCNC(=O)[C@H](CC(C)C)NC(=O)c2ncn(-c3ccccc3Cl)n2)cc1`: 6 nM, 1900 nM and 2300 nM.
The matching figures for `COc1ccc(NCCNC(=O)[C@H](CC(C)C)NC(=O)c2ccc(C(C)C)cn2)cc1`: less than 3 nM, 7200 nM and 1500 nM.
Take `CCCc1ccc(C(=O)N[C@@H](CC(C)C)C(=O)NCCNc2ccc(OC)cc2)cc1`: the IC50 was less than 3 nM on Cathepsin K, 1200 nM on Cathepsin S and less than 30 nM at Procathepsin L.
Take `COc1ccc(NCCNC(=O)[C@H](CC(C)C)NC(=O)c2ccc(OCc3ccccc3)cc2)cc1`: the values for the half-maximal inhibitory concentration (IC50) on Cathepsin K, on Cathepsin S and on Procathepsin L were 6 nM, 9500 nM and greater than 10000 nM, respectively. The Ki in assay [1] came to 15 nM.
The matching figures for `COc1ccc(NCCNC(=O)[C@H](CC(C)C)NC(=O)c2ncn(-c3cccc(Cl)c3Cl)n2)cc1`: 9 nM, 190 nM, greater than 10000 nM and 11 nM.

For orientation: IC50 means the point on the concentration scale where inhibition reaches its midpoint. By Ki is commonly meant the equilibrium dissociation constant of an inhibitor or competing ligand from its target.

Values taken from ChEMBL document CHEMBL1135429, “Arylaminoethyl amides as novel non-covalent cathepsin K inhibitors” (J Med Chem, 2002).
